Activity calls are given as the source filed them. No cut-off for these calls is given here.
Key:
A549 [1] = test: Growth inhibition of human A549 cells assessed as cell viability at 8 to 64 uM after 48 hrs by SRB assay; format: functional, cell-based
Procedure, shortened: (§1)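 A549 cells (p53 wild-type) in RPMI 1640 with 10% bovine calf serum, seeded at 6250/cm2 in 96-well plates. Exposed 48 h to 8, 16, 32 or 64 µM. SRB read-out gave survival percentage against 0.1% DMSO-treated cells. Means ± SE from three independent experiments.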

NCI-H322 [2] = test: Induction of apoptosis in human NCI-H322 cells expressing P53 mutant assessed as chromatin condensation at 32 to 64 uM after 48 hrs by Hoechst 33258 staining-based fluorescence microscopy; format: functional, cell-based
Procedure, shortened: (§2)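 H322 or H1299 cells treated 48 h at 32 or 64 µM versus 0.1% DMSO. Fixed in 4% formaldehyde in PBS for 10 min, then stained with 2 µg/mL Hoechst 33258, 30 min, 37 °C, and washed with PBS. Condensed, intensely stained nuclei counted as apoptotic under fluorescence microscopy. At least 500 cells counted; triplicate.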

A549 [3] = test: Induction of necrosis in human A549 cells assessed as LDH release at 64 uM after 48 hrs; format: functional, cell-based
Procedure, shortened: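 A549 cells exposed 48 h to 64 µM or 0.1% DMSO control. Culture medium collected and lactate dehydrogenase measured with a commercial kit, absorbance at 440 nm. Mean ± SE, n = 3.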

A549 [4] = test: Growth inhibition of human A549 cells assessed as cell viability after 48 hrs by SRB assay; format: functional, cell-based; procedure, shortened: as §1
A549 [5] = test: Cell cycle arrest in human A549 cells assessed as accumulation at […] phase at 64 uM after 48 hrs by propidium iodide staining-based flow cytometry (reference value: 1.94 %); format: functional
A549 [6] = test: Cell cycle arrest in human A549 cells assessed as accumulation at S phase at 64 uM after 48 hrs by propidium iodide staining-based flow cytometry (reference value: 30.36 %); format: functional
NCI-H322 [7] = test: Induction of apoptosis in human NCI-H322 cells expressing P53 mutant assessed as DNA fragmentation at 32 to 64 uM after 48 hrs by Hoechst 33258 staining-based fluorescence microscopy; format: functional, cell-based; procedure, shortened: as §2
[8] = Cytotoxicity against human embryonic lung cells assessed as growth inhibition at 32 to 64 uM after 48 hrs by SRB assay; format: cell-based
Procedure, shortened: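 Human embryo lung cells grown in RPMI 1640 with 10% bovine calf serum, seeded at 6250/cm2, treated 48 h at 32 or 64 µM. Controls were 0.1% DMSO vehicle and 5-FU as positive control. Viability by SRB, relative to DMSO-treated cells. Means ± SE, three independent experiments.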

NCI-H1299 [9] = test: Induction of apoptosis in human p53-null H1299 cells assessed as DNA fragmentation at 32 to 64 uM after 48 hrs by Hoechst 33258 staining-based fluorescence microscopy; format: functional, cell-based; procedure, shortened: as §2
NCI-H1299 [10] = test: Growth inhibition of human H1299 cells assessed as cell viability after 48 hrs by SRB assay; format: functional, cell-based
Procedure, shortened: (§3)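 H1299 (p53-null) or H322 (p53-mutant) cells in RPMI 1640 with 10% bovine calf serum, seeded at 6250/cm2. Treated 48 h at 16, 32 or 64 µM. SRB assay, survival relative to 0.1% DMSO solvent control. Means ± SE, three independent experiments.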

A549 [11] = test: Cell cycle arrest in human A549 cells assessed as accumulation at G1 phase at 64 uM after 48 hrs by propidium iodide staining-based flow cytometry relative to control; format: functional
NCI-H1299 [12] = test: Induction of apoptosis in human p53-null H1299 cells assessed as chromatin condensation at 32 to 64 uM after 48 hrs by Hoechst 33258 staining-based fluorescence microscopy; format: functional, cell-based; procedure, shortened: as §2
A549 [13] = test: Cell cycle arrest in human A549 cells assessed as accumulation at G2 phase at 64 uM after 48 hrs by propidium iodide staining-based flow cytometry (reference value: 11.52 %); format: functional
A549 [14] = test: Induction of apoptosis in human A549 cells expressing p53 assessed as DNA fragmentation at 16 to 64 uM after 48 hrs by Hoechst 33258 staining-based fluorescence microscopy; format: functional, cell-based
Procedure, shortened: (§4)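 Live A549 cells treated 48 h at 16, 32 or 64 µM, or with 0.1% DMSO. Stained in medium with 10 µg/mL Hoechst 33258 for 10 min at 37 °C, washed with PBS. Fluorescence microscopy (200×) scored intense local nuclear staining as apoptotic. At least 500 cells counted; triplicate.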

A549 [15] = test: Induction of apoptosis in human A549 cells expressing p53 assessed as chromatin condensation at 16 to 64 uM after 48 hrs by Hoechst 33258 staining-based fluorescence microscopy; format: functional, cell-based; procedure, shortened: as §4
NCI-H322 [16] = test: Growth inhibition of human NCI-H322 cells assessed as cell viability after 48 hrs by SRB assay; format: functional, cell-based; procedure, shortened: as §3

COc1ccc(-c2cc3n(n2)CCN(CCOCCO)C3=O)cc1
growth inhibition (GI) (A549 [1]): inactive

O=C1c2cc(-c3ccc(Cl)cc3)nn2CCN1CCOCCO
Activity (NCI-H322 [2]): Active
Activity (A549 [3]): inactive
growth inhibition (GI) (A549 [4]): Dose-dependent effect
Activity (A549 [5]): 1.93%
Activity (A549 [6]): 20.98%
Activity (NCI-H322 [7]): Active
Activity [8]: Non-toxic
Activity (NCI-H1299 [9]): Active
growth inhibition (GI) (NCI-H1299 [10]): Dose-dependent effect
Activity (A549 [11]): 13%
Activity (NCI-H1299 [12]): Active
Activity (A549 [13]): 7.86%
Activity (A549 [14]): inactive
Activity (A549 [15]): inactive
growth inhibition (GI) (NCI-H322 [16]): Dose-dependent effect

O=C1c2cc(-c3ccccc3)nn2CCN1CCCO
growth inhibition (GI) (A549 [1]): inactive

O=C1c2cc(-c3ccc(Cl)cc3)nn2CCN1CCN1CCOCC1
Activity (NCI-H322 [2]): Active
Activity (A549 [3]): inactive
growth inhibition (GI) (A549 [4]): Dose-dependent effect
Activity (A549 [5]): 1.94%
Activity (A549 [6]): 7.6%
Activity (NCI-H322 [7]): Active
Activity [8]: Non-toxic
Activity (NCI-H1299 [9]): Active
growth inhibition (GI) (NCI-H1299 [10]): Dose-dependent effect
Activity (A549 [11]): 27%
Activity (NCI-H1299 [12]): Active
Activity (A549 [13]): 6.83%
Activity (A549 [14]): inactive
Activity (A549 [15]): inactive
growth inhibition (GI) (NCI-H322 [16]): Dose-dependent effect

O=C1c2cc(-c3ccccc3)nn2CCN1CCOCCO
growth inhibition (GI) (A549 [1]): inactive

O=C1c2cc(-c3ccc(Cl)cc3)nn2CCN1CCCO
Activity (NCI-H322 [2]): Active
Activity (A549 [3]): inactive
growth inhibition (GI) (A549 [4]): Dose-dependent effect
Activity (A549 [5]): 1.92%
Activity (A549 [6]): 3.83%
Activity (NCI-H322 [7]): Active
Activity [8]: Non-toxic
Activity (NCI-H1299 [9]): Active
growth inhibition (GI) (NCI-H1299 [10]): Dose-dependent effect
Activity (A549 [11]): 32%
Activity (NCI-H1299 [12]): Active
Activity (A549 [13]): 5.54%
Activity (A549 [14]): inactive
Activity (A549 [15]): inactive
growth inhibition (GI) (NCI-H322 [16]): Dose-dependent effect

O=C1c2cc(-c3ccccc3)nn2CCN1CCO
growth inhibition (GI) (A549 [1]): inactive

O=C1c2cc(-c3ccccc3)nn2CCN1CCN1CCOCC1
growth inhibition (GI) (A549 [1]): inactive

COc1ccc(-c2cc3n(n2)CCN(CCN2CCOCC2)C3=O)cc1
growth inhibition (GI) (A549 [1]): inactive

COc1ccc(-c2cc3n(n2)CCN(CCCO)C3=O)cc1
growth inhibition (GI) (A549 [1]): inactive

O=C1c2cc(-c3ccc(Cl)cc3)nn2CCN1CCO
Activity (NCI-H322 [2]): Active
Activity (A549 [3]): inactive
growth inhibition (GI) (A549 [4]): Dose-dependent effect
Activity (A549 [5]): 1.95%
Activity (A549 [6]): 18.02%
Activity (NCI-H322 [7]): Active
Activity [8]: Non-toxic
Activity (NCI-H1299 [9]): Active
growth inhibition (GI) (NCI-H1299 [10]): Dose-dependent effect
Activity (A549 [11]): 18%
Activity (NCI-H1299 [12]): Active
Activity (A549 [13]): 5.37%
Activity (A549 [14]): inactive
Activity (A549 [15]): inactive
growth inhibition (GI) (NCI-H322 [16]): Dose-dependent effect

COc1ccc(-c2cc3n(n2)CCN(CCO)C3=O)cc1
growth inhibition (GI) (A549 [1]): inactive

Reference: ChEMBL document CHEMBL1781942, “Microwave-assisted synthesis, crystal structure of pyrazolo[1,5-a]pyrazin-4(5H)-ones and their selective effects on lung cancer cells” (Eur J Med Chem, 2011)
